Holding throughout (type): functional
One test relates to Candida albicans. As to the kind of experiment: Antifungal activity against Candida albicans ATCC 10231 after 24 hrs by MTT assay. The settings on record: ATCC 10231, 24 h. In a few lines:
(§1)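 Broth microdilution. Inocula were grown in Mueller-Hinton broth from subcultures on nutrient agar (37 °C, 48 h) and set to McFarland 0.5. Compounds in DMSO were diluted with water, then two-fold serially from 3.91 to 250 µg/mL. Gentamicin and tetracycline served as positive controls and DMSO as negative. Plates ran 37 °C for 24 h, then MTT (0.2 mg/mL) for 30 min. MIC was the lowest concentration preventing the yellow-to-purple change.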
On the technique in general: Tetrazolium assays rely on reduction of a dye to a coloured formazan, in cell work by metabolically active cells.

Another test has as its system Staphylococcus aureus. Briefly: Antibacterial activity against Staphylococcus aureus ATCC 25923 after 24 hrs by MTT assay. To be noted: ATCC 25923, 24 h. In a few lines:
as §1

For the next test, the system named is Haemophilus influenzae. As to the kind of experiment: Antibacterial activity against Haemophilus influenzae ATCC 10211 after 24 hrs by MTT assay. In a few lines: as §1
The subject of test [1] is Mycobacterium tuberculosis. Briefly: Antibacterial activity against Mycobacterium tuberculosis H37Rv ATCC 27294 after 5 days by MTT assay. To be noted: H37Rv ATCC 27294, 120 h. In a few lines:
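Inoculum from log-phase culture in Middlebrook 7H9 with ADC, set to McFarland no. 1 (approximately 3×10^7 CFU/mL), then diluted 1:20 in 7H9-OADC. Compounds in DMSO/water, two-fold series 3.91–250 μg/mL, tested in triplicate. Isoniazid positive control, drug-free growth wells. Incubated 37 °C, 8% CO₂. MTT–Tween 80 added to a control well; once purple, added to all wells. MIC read next day.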

In a further test the test system is Streptococcus pyogenes. As to the kind of experiment: Antibacterial activity against Streptococcus pyogenes ATCC 19615 after 24 hrs by MTT assay. The settings on record: ATCC 19615, 24 h. The method, boiled down: as §1

This note sets out measurements from ChEMBL document CHEMBL1817667, “Synthesis and antimicrobial properties of some new thiazolyl coumarin derivatives” (2011).

Converted amounts (≈) assume the structure as drawn.

As to `O=c1oc2ccccc2cc1-c1csc(N/N=C\c2cccc(O)c2)n1`, the MIC with Candida albicans stood at 172 µM (≈ 62.5 µg/mL); against Staphylococcus aureus, 172 µM (≈ 62.5 µg/mL); in the test with Haemophilus influenzae (ATCC 10211, 24 h), 172 µM (≈ 62.5 µg/mL); in test [1], 172 µM (≈ 62.5 µg/mL); with Streptococcus pyogenes it was 344 µM (≈ 125 µg/mL).
On to `O=c1oc2ccccc2cc1-c1csc(N/N=C\c2cc(Br)ccc2O)n1`, for which the MIC is 35 µM (≈ 15.5 µg/mL) against Candida albicans; 35 µM (≈ 15.5 µg/mL) against Staphylococcus aureus; 17 µM (≈ 7.52 µg/mL) with Haemophilus influenzae (ATCC 10211, 24 h); 17 µM (≈ 7.52 µg/mL) in test [1]; 17 µM (≈ 7.52 µg/mL) with Streptococcus pyogenes.
Regarding `C/C(=N\Nc1nc(-c2cc3ccccc3oc2=O)cs1)c1ccc(O)cc1`, the MIC against Candida albicans was 331 µM (≈ 125 µg/mL); in the test with Staphylococcus aureus, 165 µM (≈ 62.3 µg/mL); against Haemophilus influenzae (ATCC 10211, 24 h), 331 µM (≈ 125 µg/mL); in test [1], over 663 µM; with Streptococcus pyogenes, 165 µM (≈ 62.3 µg/mL).
Take `CN(C)[C@@H]1C(O)=C(C(N)=O)C(=O)[C@@]2(O)C(O)=C3C(=O)c4c(O)cccc4[C@@](C)(O)[C@H]3C[C@@H]12` [TETRACYCLINE]: the MIC came out at 70 µM (≈ 31.1 µg/mL) in the test on Staphylococcus aureus; 35 µM (≈ 15.6 µg/mL) against Haemophilus influenzae (ATCC 10211, 24 h); 14 µM (≈ 6.22 µg/mL) in the test on Streptococcus pyogenes.
Take `COc1cccc(/C=N\Nc2nc(-c3cc4ccccc4oc3=O)cs2)c1O`: the MIC with Candida albicans was determined as 79 µM (≈ 31.1 µg/mL); against Staphylococcus aureus, 159 µM (≈ 62.6 µg/mL); against Haemophilus influenzae (ATCC 10211, 24 h), 79 µM (≈ 31.1 µg/mL); in test [1] it was 79 µM (≈ 31.1 µg/mL); with Streptococcus pyogenes it was 159 µM (≈ 62.6 µg/mL).
Regarding `O=c1oc2ccccc2cc1-c1csc(N/N=C\c2c(O)ccc3ccccc23)n1`, the MIC was 151 µM (≈ 62.4 µg/mL) in the test with Candida albicans; 75 µM (≈ 31 µg/mL) in the test with Staphylococcus aureus; 151 µM (≈ 62.4 µg/mL) with Haemophilus influenzae (ATCC 10211, 24 h); 75 µM (≈ 31 µg/mL) in test [1]; 75 µM (≈ 31 µg/mL) against Streptococcus pyogenes.
For the compound `O=c1oc2ccccc2cc1-c1csc(NN=C(c2ccccc2)c2ccccc2)n1`, the MIC in the test with Candida albicans stood at 147 µM (≈ 62.3 µg/mL); with Staphylococcus aureus, 295 µM (≈ 125 µg/mL); with Haemophilus influenzae (ATCC 10211, 24 h), 147 µM (≈ 62.3 µg/mL); in test [1], 147 µM (≈ 62.3 µg/mL); in the test with Streptococcus pyogenes it was 295 µM (≈ 125 µg/mL).
Consider `O=c1oc2ccccc2cc1-c1csc(N/N=C\c2ccc(O)cc2O)n1`, for which the MIC against Candida albicans amounted to 165 µM (≈ 62.6 µg/mL); in the test with Staphylococcus aureus it was 82 µM (≈ 31.1 µg/mL); with Haemophilus influenzae (ATCC 10211, 24 h) it was 329 µM (≈ 125 µg/mL); in test [1], 329 µM (≈ 125 µg/mL); against Streptococcus pyogenes, 329 µM (≈ 125 µg/mL).
For `O=c1oc2ccccc2cc1-c1csc(N/N=C\c2cccc3ccccc23)n1`, the MIC is 157 µM (≈ 62.4 µg/mL) in the test on Candida albicans; 157 µM (≈ 62.4 µg/mL) against Staphylococcus aureus; 314 µM (≈ 125 µg/mL) with Haemophilus influenzae (ATCC 10211, 24 h); 157 µM (≈ 62.4 µg/mL) in test [1]; 314 µM (≈ 125 µg/mL) with Streptococcus pyogenes.
For the compound `O=c1oc2ccccc2cc1-c1csc(N/N=C\c2ccc(O)cc2)n1`, the MIC was 172 µM (≈ 62.5 µg/mL) against Candida albicans; 344 µM (≈ 125 µg/mL) against Staphylococcus aureus; 344 µM (≈ 125 µg/mL) in the test on Haemophilus influenzae (ATCC 10211, 24 h); 344 µM (≈ 125 µg/mL) in test [1]; 172 µM (≈ 62.5 µg/mL) in the test with Streptococcus pyogenes.
As for `O=c1oc2ccccc2cc1-c1csc(N/N=C\c2ccccc2O)n1`, the MIC in the test on Candida albicans was found to be 86 µM (≈ 31.3 µg/mL); against Staphylococcus aureus, 172 µM (≈ 62.5 µg/mL); in the test with Haemophilus influenzae (ATCC 10211, 24 h), 43 µM (≈ 15.6 µg/mL); in test [1], 43 µM (≈ 15.6 µg/mL); in the test with Streptococcus pyogenes, 344 µM (≈ 125 µg/mL).
For `NNC(=O)c1ccncc1` [ISONIAZID], in test [1], the MIC was 1.3 µM (≈ 0.178 µg/mL).
`C/C(=N/Nc1nc(-c2cc3ccccc3oc2=O)cs1)c1cc2ccc(O)cc2oc1=O`: the MIC with Candida albicans worked out at 140 µM (≈ 62.4 µg/mL); in the test on Staphylococcus aureus it was 17 µM (≈ 7.57 µg/mL); in the test on Haemophilus influenzae (ATCC 10211, 24 h) it was 35 µM (≈ 15.6 µg/mL); in test [1] it was 17 µM (≈ 7.57 µg/mL); against Streptococcus pyogenes, 72 µM (≈ 32.1 µg/mL).
GENTAMICIN registered an MIC against Haemophilus influenzae of 13 µM.
`OC(Cn1cncn1)(Cn1cncn1)c1ccc(F)cc1F` [FLUCONAZOLE] returned an MIC in the test on Candida albicans of 10 µM (≈ 3.06 µg/mL).
`C/C(=N/Nc1nc(-c2cc3ccccc3oc2=O)cs1)c1cc2cc(Br)ccc2oc1=O`: the MIC against Candida albicans is 31 µM (≈ 15.8 µg/mL); against Staphylococcus aureus, 62 µM (≈ 31.5 µg/mL); against Haemophilus influenzae (ATCC 10211, 24 h), 15 µM (≈ 7.63 µg/mL); in test [1] it was 15 µM (≈ 7.63 µg/mL); with Streptococcus pyogenes, 62 µM (≈ 31.5 µg/mL).
